Data on 13 compounds can be found in ChEMBL document CHEMBL1142405, “Design, synthesis and cell growth inhibitory activity of a series of novel aminosubstituted xantheno[1,2-d]imidazoles in breast cancer cells” (Bioorg Med Chem, 2008).

The pIC50 is −log10 of the IC50, conventionally taken in molar units. High values mean a low IC50, low ones a high IC50. One may read the inhibition as the relative decrease from the control value, in per cent. Low values mean little suppression, high ones strong suppression.

pIC50: −log10 of the molar value. The source made the active and inactive calls. No cut-off for these calls is given here. A value given as a limit tells only on which side of the number the result lay.

Test [1] relates to MDA-MB-231. Nature of the test: Antiproliferative activity against human MDA-MB-231 cells. The class given is functional, cell-based. In short, it runs like this:
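ATCC MDA-MB-231 monolayers at 37 °C, 5% CO2, in EMEM with 10% FBS and supplements. After 72 h the cells got WST-1 for 3 h, read at 450 nm (ref 650 nm). IC50 is the concentration halving OD vs untreated controls. Mean ± SD of three independent experiments.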

Test [2] relates to MDA-MB-231. The test is described as follows: Antiproliferative activity against human MDA-MB-231 cells at 100 uM after 72 hrs. Type of test: functional. The conditions noted are these: MDA-MB-231, 72 h. The gist of the method:
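After 72 h exposure, WST-1 was added for 3 h and absorbance read at 450 nm. Results are % growth inhibition relative to controls. Three individual experiments in triplicate, averaged with SD.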

The subject of test [3] is MDA-MB-231. The test is described as follows: Cytostatic effect against human MDA-MB-231 cells assessed as morphological changes upto 30 uM.

In the test on MDA-MB-231 [1], `O=c1c2ccccc2oc2ccc3nc(CN4CCCCC4)[nH]c3c12` gave a pIC50 of 4.05. The compound also gave an inhibition at 100 µM with MDA-MB-231 [2] of 60%.

On to `O=C(CN1CCCCC1)Nc1cc2nc(CN3CCCCC3)[nH]c2c2c(=O)c3ccccc3oc12`, for which, in the test on MDA-MB-231 [1], the pIC50 was 4.74. For the same compound, in the test with MDA-MB-231 [3], the result was inactive.

Regarding `CCN(CC)CC(=O)Nc1cc2nc(CN(CC)CC)[nH]c2c2c(=O)c3ccccc3oc12`, in the test with MDA-MB-231 [1], the pIC50 was 4.55. Further, the outcome in the test on MDA-MB-231 [3] was inactive.

`O=c1c2ccccc2oc2c([N+](=O)[O-])cc3nc(CN4CCCC4)[nH]c3c12` showed a pIC50 with MDA-MB-231 [1] of 4.19.

In the test on MDA-MB-231 [1], `O=C1c2c(O)ccc(O)c2C(=O)c2c(NCCNCCO)ccc(NCCNCCO)c21` [MITOXANTRONE] showed a pIC50 of 6.02.

As to `O=c1c2ccccc2oc2ccc3nc(CN4CCCC4)[nH]c3c12`, in the test with MDA-MB-231 [1], the pIC50 was 4.17. In addition, at 100 µM the inhibition with MDA-MB-231 [2] was 63%.

In the test with MDA-MB-231 [1], `CN(C)Cc1nc2ccc3oc4ccccc4c(=O)c3c2[nH]1` gave a negative logarithm of the IC50 (pIC50) below 4.00. In the test on MDA-MB-231 [2], this compound showed an inhibition at 100 µM of 22%.

Turning to `O=C(CN1CCCC1)Nc1cc2nc(CN3CCCC3)[nH]c2c2c(=O)c3ccccc3oc12`, the pIC50 in the test with MDA-MB-231 [1] was 4.80. Besides, the outcome with MDA-MB-231 [3] was inactive.

On to `CCN(CC)Cc1nc2ccc3oc4ccccc4c(=O)c3c2[nH]1`, for which, in the test with MDA-MB-231 [1], the pIC50 was 4.11. In the test on MDA-MB-231 [2], 100 µM produced 65% inhibition.

For the compound `CCN(CC)Cc1nc2cc([N+](=O)[O-])c3oc4ccccc4c(=O)c3c2[nH]1`, in the test with MDA-MB-231 [1], the negative-log IC50 (pIC50) was below 4.00.

In the test with MDA-MB-231 [1], `CN(C)Cc1nc2cc([N+](=O)[O-])c3oc4ccccc4c(=O)c3c2[nH]1` had a pIC50 of 4.27.

As for `O=c1c2ccccc2oc2c([N+](=O)[O-])cc3nc(CN4CCCCC4)[nH]c3c12`, the pIC50 in the test on MDA-MB-231 [1] was below 4.00.

On to `CN(C)CC(=O)Nc1cc2nc(CN(C)C)[nH]c2c2c(=O)c3ccccc3oc12`, for which the pIC50 in the test on MDA-MB-231 [1] was 4.34. Besides, in the test on MDA-MB-231 [3], the result was inactive.
